Compound activity (PubChem BioAssay)
Sampled rows, rich in hits. Any-hit rate of the full collection: about 2%.
MT1-MMP act inh – blockers of MT1-MMP proenzyme processing, primary screen, HT1080 RFP-PRO-GFP cells, GFP/RFP fluorescence | GFP/RFP ratio fluorescence, overnight; percent of plate control window, DMSO zero | GFP/RFP ratio change, % at 20 µM | actives 0.061% (n = 360,000);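 active means GFP/RFP ratio change of at least 30% with cell ATP level not reduced by more than half and red fluorescence within 50% of control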
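Assay system – RFP-PRO-GFP reporter HT1080 cells · Compound dosing – single dose of 20 µM compound, 1% DMSO final · Incubation – overnight compound exposure at 37 °C · Measure – GFP/RFP fluorescence ratio · Benchmarks – DMSO wells and RFP-L50D-GFP cells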
DAGLB inh – DAGLB lipase inhibitors, primary screen, biochemical, fluorescence, HTS | inhibition, % at 5.17 µM | HEK293T DAGLB membrane lysate, EnzChek fluorogenic substrate | AID 504411, 2011 | Diacylglycerol lipase-beta (Homo sapiens), Q8NCG7 | actives 0.059% (n = 340,000); in the data active means inhibition above about 34%
ABCB6 inh 2 – ABCB6 transporter inhibitors, primary screen, K562-ABCB6 cells, flow cytometry, MLPCN library; actives 0.19% (n = 360,000); AID 602162, 2011; K562-ABCB6 porphyrin accumulation, 1 h; stronger effect = lower value; fluorescence ratio to DMSO, % at 10 µM;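 active means fluorescence ratio to DMSO below 75%, the collection mean minus 3 SD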;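 further: signal is porphyrin accumulated inside mitochondria; lower ratio means ABCB6 inhibition with less porphyrin fluorescence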
VLA-4 inh – inhibition in human VLA-4 binding assay, primary screen, VLA-4 allosteric modulator project, MLPCN library, flow cytometry, VLA-4 expressing cells | Integrin alpha-4 (Homo sapiens), P13612 | AID 2557, 2010 | inhibition, % (about 7 µM as worked out from the volumes in the protocol) | actives 0.2% (n = 330,000) | ligand binding flow cytometry; in the data active means inhibition above about 50%
FGF22 binding – binders of human FGF22 protein, primary screen, FGF22 synaptogenesis inhibitor project, biophysical, thermal shift, single point; Fibroblast growth factor 22 (Homo sapiens), Q9HCT0; recombinant FGF22 thermal shift, SYPRO orange fluorescence; percent of sucrose octasulfate shift, DMSO zero; activity (Tm shift, normalised), % at 9.99 µM; actives 1.5% (n = 340,000);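 active means mean Tm shift, scaled 0 neutral to 100 positive control, at about 1.3% or above, every replicate too, limit read from the data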
Target sequence (Q9HCT0 whole entry, looked up): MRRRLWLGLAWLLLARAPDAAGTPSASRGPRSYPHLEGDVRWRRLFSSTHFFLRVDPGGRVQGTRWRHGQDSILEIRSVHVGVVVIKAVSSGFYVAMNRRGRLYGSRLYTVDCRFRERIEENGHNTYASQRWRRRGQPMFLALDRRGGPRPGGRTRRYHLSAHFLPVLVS
Granule exo inh – LAMP-1 surface exposure blockers, TALL-104 cells – cell-based, flow cytometry, MLPCN library, primary screen | inhibition, % at 10 µM | TALL-104 LAMP-1 surface exposure; cells stimulated with thapsigargin and PMA | actives 0.66% (n = 360,000);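 active means inhibition above about 55%, limit read from the data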
A number is an active result; - = inactive; . = no result shown.

SMILES	MT1-MMP act inh	DAGLB inh	ABCB6 inh 2	VLA-4 inh	FGF22 binding	Granule exo inh
NC(=O)C[N+]1(CC#CC(O)(c2ccccc2)c2ccccc2)CCCC1	-	-	-	-	4.0	-
CCCCCCCCCCOC(=O)Cn1c(COc2ccccc2OC)[n+](C)c2ccccc21	-	-	-	-	-	88.8
O=C(C[C@@H]1CC[C@@H]2[C@H](COC[C@@H](O)CN2C(=O)c2ccccc2)O1)NCCCN1CCOCC1	.	.	.	.	-	.
C[C@@H]1CN([C@@H](C)CO)C(=O)Cc2cc(NC(=O)CCC(F)(F)F)ccc2O[C@@H]1CN(C)Cc1ccc2c(c1)OCO2	.	.	.	.	-	.
Cc1nn(CC2CC2)c(=O)n1-c1ccc(Oc2ccccc2)cc1	-	-	-	-	43	-
C[C@@H]1CN([C@H](C)CO)C(=O)c2cc(-c3ccc(F)cc3)cnc2O[C@H]1CN(C)CC1CCCC1	.	.	.	.	-	.
O=C(C=C(C(=O)c1ccccc1)c1ccccc1)c1ccccc1	-	-	-	.	-	-
COCc1cc(C)nc(OCC(=O)N/N=C/c2ccc(OC)c(O)c2)c1C#N	-	-	-	-	44	-
Cc1cccc(NC(=S)NC(=O)/C=C/c2ccco2)c1	-	-	-	-	1.4	-
Cc1ccc(NC(=O)CSc2nccn2C)cc1S(=O)(=O)N1CCOCC1	-	-	-	-	.	-
Cc1ccc(NC(=S)/N=C(\N)Nc2nc(C)c3cc(C)c(C)cc3n2)cc1C	-	-	-	-	43	-
COc1cccc(NC(=O)C(=O)NCCCn2ccnc2)c1	-	-	-	-	43	-
CN(C)c1ccc(N=Nc2ccccc2C(=O)OCC(=O)NC2CCCC2)cc1	-	-	-	-	.	-
CNC(=O)c1nnsc1S(=O)(=O)c1ccc(Cl)cc1	-	-	-	.	43	-
CCCc1cc(C(=O)N2CCC(N3CCC(C(=O)NC(C)C)CC3)CC2)n(C)n1	-	-	-	-	44	-
O=C1C=CC(=O)c2c(O)c(N3CCN(CCOCCO)CC3)c(Br)c(O)c21	-	-	-	.	-	62
COc1cccc(C(=O)NCC(=O)N/N=C/c2ccc3c(c2)OCO3)c1	-	-	73	-	-	-
Cc1cc(=O)[nH]c(CN2CCOCC2)n1	-	-	-	-	43	-
COCC#Cc1ccc([C@@H]2[C@@H](CO)N3CCCCN(S(=O)(=O)c4ccccc4F)C[C@@H]23)cc1	.	.	.	.	-	.
C[C@@H]1CN([C@@H](C)CO)S(=O)(=O)c2ccc(Br)cc2O[C@H]1CN(C)CC1CCOCC1	.	.	.	.	-	.
CCN(Cc1ccccc1)c1ccccc1	-	-	-	.	-	-
CCc1nnc(NS(=O)(=O)c2ccc(NC(=O)c3ccccc3C)cc2)s1	-	-	-	-	43	-
COc1ccc2c(c1OC)C(=O)N1N=C(c3ccc(F)cc3)CC21 (centres undefined)	.	-	-	-	44	-
O=C(O)CCCN1C(=O)c2ccc(C(=O)c3cccc([N+](=O)[O-])c3)cc2C1=O	-	-	-	-	43	-
COc1ccc(NC(=O)C(c2ccccc2)c2ccccc2)cn1	-	-	-	-	43	-
SMILES	MT1-MMP act inh	DAGLB inh	ABCB6 inh 2	VLA-4 inh	FGF22 binding	Granule exo inh
O=C(Nc1ccccc1F)N[C@@H]1CC[C@@H](CCNC(=O)C2CCCC2)O[C@@H]1CO	.	.	.	.	-	.
CCCCC(C(=O)O)C(C)CC(=O)Nc1nncs1 (centres undefined)	-	-	-	-	43	-
O=C(O)CSc1nnc(Cn2c(=O)sc3ccccc32)n1-c1cccc(Cl)c1	-	-	-	-	.	-
CCC(=O)N1[C@@H](CO)[C@H](c2ccccc2)[C@@H]1CN(C)C(=O)CN1CCOCC1	.	.	.	.	-	.
CCNC(=O)OCc1cn(-c2ccccc2)nn1	-	-	-	-	43.6	-
CC(CC(=O)N1CCN(c2ccc(C(F)(F)F)cn2)CC1)n1ccnc1 (centres undefined)	-	-	-	-	43.1	-
O=C1CCCc2c1ccc1ccccc21	-	-	-	.	-	-
O=c1c(Oc2ccccc2F)coc2cc(OCc3cnn(-c4ccccc4)c3)ccc12	-	-	-	-	43.2	-
CCCNC(=O)N(C)C[C@H]1Oc2cc(C#CC3CC3)ccc2S(=O)(=O)N([C@@H](C)CO)C[C@H]1C	.	.	.	.	-	.
Cc1ccc(S(=O)(=O)Nc2ccc3c(c2)C(=O)N([C@@H](C)CO)C[C@@H](C)[C@H](CN(C)C(=O)Nc2ccc(F)cc2)OCCCC[C@@H](C)O3)cc1	.	.	.	.	-	.
COCCn1c(SCc2ccc(F)cc2)nc2ccccc2c1=O	-	-	-	-	-	-
COc1ccc(C(C)=O)cc1CSc1nnc(-c2ccncc2)n1C	-	-	-	-	-	-
CCn1nnnc1NC(=O)c1cc(Cl)c(OC)c(Cl)c1	-	-	-	52	-	-
CS(=O)(=O)c1ncc(Cl)c(C(=O)Nc2ccc(OC(F)F)cc2)n1	-	-	-	-	.	-
O=C(NCc1cccnc1)/C(=C/c1ccc(-c2ccc(Cl)cc2)o1)S(=O)(=O)c1ccccc1	-	-	-	-	-	87
COc1cc(/C=N/NC(=O)c2cccnc2)ccc1OCC(=O)Nc1ccccc1Cl	-	-	-	-	43.2	-
C[C@H](O)C#Cc1cnc2c(c1)C(=O)N([C@H](C)CO)C[C@@H](C)[C@@H](CN(C)CC1CCOCC1)O2	.	.	.	.	-	.
Nc1ccccc1Sc1nc2ccccc2[nH]1	-	-	-	-	-	61
Cc1ccc(NC(=O)COC(=O)/C=C/c2ccc(Br)o2)cc1S(=O)(=O)N(C)C	-	-	-	-	43	-
COc1ccc2c(Cl)c(C(=O)NN3CCN(C)CC3)sc2c1	-	-	-	-	44	-
COc1ccc(CNC(=S)Nc2ccccc2)cc1Cl	-	-	-	-	-	-
